# Compounds with a hit are over-represented: about 2.3% of the library has one in this group of screens.
# ERp5 block: inhibitors of human ERp5; Q15084; ERp5 insulin aggregation, absorbance 650 nm, 90 min; inhibition, % at 9.99 µM; actives 0.05% (n = 350,000); AID 651711;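 active = mean replicate inhibition above about 25%, with every replicate also reaching it, limit read from the data, passing the limit was not always enough; inconclusive = only one of those two criteria met; inactive = neither criterion met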
# PDI inh: inhibitors of human protein disulfide isomerase; P07237; PDI insulin aggregation turbidity, A650, 90 min; inhibition, % at 10 µM; actives 0.052% (n = 350,000); AID 588391;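 active = mean inhibition across replicates of 30% or more, whatever share of single replicates reach that level; inconclusive = mean inhibition below 30% while every single replicate reaches 30%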
# Target sequence (P07237 whole entry, looked up): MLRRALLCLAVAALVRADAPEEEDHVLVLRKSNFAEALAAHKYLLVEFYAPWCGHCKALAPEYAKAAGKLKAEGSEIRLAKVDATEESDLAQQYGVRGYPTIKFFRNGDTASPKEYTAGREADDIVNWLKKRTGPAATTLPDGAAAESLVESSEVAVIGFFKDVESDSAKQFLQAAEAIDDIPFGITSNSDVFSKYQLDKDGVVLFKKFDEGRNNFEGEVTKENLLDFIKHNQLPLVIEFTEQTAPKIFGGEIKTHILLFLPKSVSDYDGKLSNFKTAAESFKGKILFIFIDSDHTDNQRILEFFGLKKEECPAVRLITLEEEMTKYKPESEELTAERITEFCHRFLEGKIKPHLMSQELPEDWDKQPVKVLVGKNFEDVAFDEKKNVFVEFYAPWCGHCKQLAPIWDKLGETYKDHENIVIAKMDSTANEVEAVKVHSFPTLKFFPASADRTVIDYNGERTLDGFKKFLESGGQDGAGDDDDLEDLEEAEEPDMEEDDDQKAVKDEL
# C2C12 statin: suppression of simvastatin myotoxicity; rescue of ATP level, % at 7.49 µM; actives 0.78% (n = 330,000); C2C12 myotubes + simvastatin, ATP luminescence, 48 h; scaled: DMSO 0, geranylgeraniol control 100; AID 602340;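 active = mean ATP rescue above about 67%, or every replicate alone reaching that limit, limit read from the data, passing the limit was not always enough; inconclusive = no clear call, values can overlap the other calls; inactive = mean under the limit and some replicate under it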;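 note: myotubes were challenged with 10 µM simvastatin during compound exposure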
# DENV2 CPE: inhibitors of DENV2 cytopathic effect | CPE inhibition, % at 9.99 µM | actives 1.7% (n = 350,000) | DENV2-infected cells, cytopathic effect rescue, plate reader; in the data active = CPE inhibition above about 20%, passing the limit was not always enough; inconclusive = no clear call, values can overlap the other calls; tested in BHK-21 cells
# Cneo AK release: Cryptococcus neoformans lysis via adenylate kinase release | lysis activity, % at 15 µM | AID 651654 | C. neoformans lysis, adenylate kinase release luminescence, 4 h; normalised: neutral wells 0, clomiphene wells 100 | actives 0.2% (n = 360,000);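 active = mean lysis activity across replicates of at least 80%, whatever share of replicates individually reach that level; inactive = mean lysis activity below 80%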
#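 Schedule: static 4 h at 37 °C with compound, 1 h detection; system: C. neoformans cells; benchmarks: Clomiphene as positive control; buffer or medium: fresh YPD medium; measure: luminescence rise reflecting yeast cell lysis; measured by: luminescent adenylate kinase detection reagent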
# CFTR F508del cor: CFTR F508del correction in bronchial cells | activity (quench increase), % at 7.58 µM | CFBE cells, YFP halide quenching; stimulated with forskolin plus potentiator P3; % fluorescence drop versus neutral controls | actives 0.36% (n = 350,000);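 active = mean added fluorescence quench of at least 8% versus neutral control, with both replicates also reaching 8%; inconclusive = only one of the mean or replicate conditions met; inactive = mean below 8% and not both replicates reaching 8%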;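 note: cells transiently co-express mutant CFTR-F508del with the halide-sensitive YFP; corrector assay measuring rescue of mutant channel to the surface after 24 h compound exposure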
# Numbers stand for hits; . = inactive; ? = inconclusive; / = no result shown; ! = not confirmed by another sample.
SMILES,ERp5 block,PDI inh,C2C12 statin,DENV2 CPE,Cneo AK release,CFTR F508del cor
CCCC#Cc1ccc([C@@H]2[C@@H](CO)N3CCCCN(Cc4cncnc4)C[C@@H]23)cc1,.,/,/,26,.,.
COc1cccc(OC)c1-c1cnc(NC(C)=O)cn1,.,.,.,24,.,.
Cc1ccc(S(=O)(=O)N2CCCCC2CCNC(=O)C(=O)NCc2ccccc2)cc1 (stereo not given),.,.,.,.,.,9.8
CCCN1[C@H](C(=O)Nc2nccs2)[C@@H](CO)[C@@H]2Cn3c(ccc(-c4ccccc4OC)c3=O)[C@@H]21,.,/,.,.,.,/
CCCC(=O)Nc1ccc2c(c1)C(=O)N(C)[C@H]1CC[C@H](CC(=O)NCc3ccccc3)O[C@@H]1CO2,.,/,.,?,.,.
COCCOC(=O)c1[nH]c2c(c1C)C(=O)CC(c1cc(OC)ccc1OC)C2 (stereo not given),.,/,.,.,.,.
COc1ccccc1NC(=S)NC1CC2CCC1C2 (stereo not given),.,.,126.3,.,.,.
O=C(Nc1ccc(N2CCCCC2)cc1)c1ccc([N+](=O)[O-])o1,.,.,.,.,.,.
CCCC(=O)Nc1ccc2c(c1)C(=O)N(C)C[C@@H](OC)[C@H](C)CN(Cc1nccs1)[C@H](C)CO2,.,/,.,.,.,.
Cc1noc(C)c1S(=O)(=O)N(C)C[C@@H]1OCCCC[C@H](C)Oc2ccc(NC(=O)Nc3ccccc3)cc2C(=O)N([C@@H](C)CO)C[C@H]1C,.,/,/,.,.,.
C/C=C/c1cnc2c(c1)C(=O)N([C@H](C)CO)C[C@@H](C)[C@H](CN(C)Cc1ccncc1)O2,.,/,.,.,.,.
O=C(N[C@H]1CC[C@H](CCn2cc(Cc3ccccc3)nn2)O[C@@H]1CO)c1cnccn1,.,/,.,.,.,.
C[C@@H]1CCCCO[C@H](CN(C)S(=O)(=O)c2cccs2)[C@@H](C)CN([C@H](C)CO)C(=O)c2cc(NC(=O)CCCCCC(=O)Nc3ccccc3N)ccc2O1,.,/,/,24,/,.
CC(=O)N1[C@@H]2c3ccc(-c4ccccc4)c(=O)n3C[C@@H]2[C@@H](CO)[C@@H]1C(=O)NC1CCC1,.,/,.,.,.,.
O=C(O)COc1c(-c2ccccc2)oc2ccccc2c1=O,/,.,75,/,.,/
CN(Cc1ccccc1)C(=O)c1cccc(NC(=O)Cc2ccc(NC(=O)C3CCCN(C(=O)CCc4ccccc4)C3)cc2)c1 (stereo not given),.,.,.,64,.,.
COc1ccc(S(=O)(=O)N2CC3(CN(C(=O)CN(C)C)[C@H](CO)c4c3c3ccc(OC)cc3n4C)C2)cc1,.,/,/,102,/,.
Cc1ccc(C(=O)NCCN(C)C)c(C)c1,/,.,.,/,.,/
COCC(=O)Nc1ccc2c(c1)OC[C@H](C)N(C(=O)NC(C)C)C[C@H](C)[C@H](OC)CN(C)C2=O,.,/,.,.,.,.
Clc1cccc(-c2ccc(C=Nc3ccc(N4CCOCC4)cc3)o2)c1Cl,.,.,/,.,/,14
C[C@@H]1CCCCO[C@@H](CN(C)C)[C@H](C)CN([C@H](C)CO)C(=O)c2cc(NC(=O)C3CCCCC3)ccc2O1,/,/,.,/,/,.
C[C@H](CO)N1C[C@H](C)[C@H](CN(C)C(=O)C2CC2)Oc2cc(C#Cc3ccccc3)ccc2S1(=O)=O,.,/,.,.,.,.
Cc1noc(C)c1NC(=O)N(C)C[C@H]1Oc2ccc(NC(=O)NC3CCCCC3)cc2CC(=O)N([C@@H](C)CO)C[C@@H]1C,.,/,.,.,.,.
C[C@H]1CN([C@@H](C)CO)C(=O)Cc2cc(NS(=O)(=O)c3ccc(F)cc3)ccc2O[C@@H]1CN(C)S(=O)(=O)c1ccc(F)cc1,.,/,.,.,98,.
C[C@@H]1CN([C@@H](C)CO)C(=O)c2cc(NC(=O)C3CC3)ccc2O[C@@H]1CN(C)C(=O)NC1CCCCC1,.,.,.,.,.,.
C[C@H](CO)N1C[C@H](C)[C@@H](CN(C)C(=O)NC2CCCCC2)Oc2c(NC(=O)Nc3ccc(C(F)(F)F)cc3)cccc2C1=O,.,.,.,28.7!,.,.
CCCCN(C(=O)c1cc(OC)c(OC)c(OC)c1)C1=CC2CCC(C1)N2C (stereo not given),/,.,.,/,.,/
O=C(c1ccc2c(c1)OCO2)N1CC(=O)N2[C@H](C1)[C@H](c1ccc(C#Cc3ccccc3)cc1)[C@@H]2CO,.,/,/,50,/,.
O=C(Nc1ccc(F)cc1F)c1c(C(F)(F)F)ccnc1Oc1ccccc1,.,.,/,.,.,.
